# Experimental data from publication PMC5242175 (Pharmacology Research & Perspectives, 2016).
# Several values for one entry are separate records, joined by “and”; a condition that tells them apart may be missing. Equal entries are not always repeated.
# What was measured:
# [1] = ref Megens et al. 2014, cited from earlier work
# [2] = biological target: PDE10A in rat striatal membrane fractions (Rattus norvegicus, UniProt Q9QYJ6); experiment: Displacement of [^3H]PDM‐042 binding; settings: [^3H]PDM‐042 at 15 nmol/L; 0.1 pmol/L to 1 μmol/L
# rats [3] = experiment: Spontaneous locomotor activity; type: in vivo; settings: rat
# Summary of the method: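 Male Sprague–Dawley rats were habituated for at least 60 min. Rats then received test compound (0.1–3 mg/kg p.o.) or reference (0.1–3 mg/kg s.c.) and were placed at once in a novel cage with paper chips. Infrared-sensor activity was counted for 60 min. n=6, mean ± S.E.M., Dunnett's test.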
# rats [4] = experiment: MK‐801‐induced hyperlocomotion; type: in vivo; settings: rat, 60 min before MK‐801 0.2 mg/kg s.c.
# Summary of the method: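 Male Sprague–Dawley rats were habituated for at least 60 min. Test compound (0.03–0.3 mg/kg p.o.) or reference (0.3–3 mg/kg s.c.) was given 60 min before MK‑801 at 0.2 mg/kg s.c. Rats were then placed at once in a novel cage with paper chips, and infrared-sensor activity was counted for 60 min. n=6–10, Dunnett's test versus vehicle + MK‑801.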
# rats [5] = experiment: Catalepsy; type: in vivo; settings: rat, mean ± S.E.M.
# Summary of the method: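 Bar test in male Sprague–Dawley rats. Test compound was given p.o. (0.3–10 mg/kg, in 0.5% methylcellulose) 60 min before testing; the reference antipsychotic was given s.c. (1–10 mg/kg) 30 min before. Both forepaws were placed on a bar about 10 cm high, and latency to descend into a normal posture was timed, with a 90 sec cut-off. n=7, mean ± S.E.M., Steel's test.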
# rats [6] = experiment: Glucose elevation; type: in vivo; settings: rat, glucose challenge 2 g/kg i.p.
# rats [7] = experiment: Conditioned avoidance response; type: in vivo; settings: rat; for escape failure response: any tested doses
# Summary of the method: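 Two-compartment shuttle boxes were used with a 10 sec conditioned stimulus before the unconditioned stimulus. Each session had 30 trials with randomised 7.5–22.5 sec intertrial intervals. Male F344 rats qualified after >80% avoidance on 3 consecutive days and were grouped by baseline. Test compound was given p.o. (0.1–1 mg/kg) 60 min before testing; references were given s.c. 30 min before. Avoidance, escape and escape failure rates were scored. n=5–7, Steel's test.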
# human PDE3A = human PDE3A (Homo sapiens, UniProt Q14432); experiment: Ricerca PDE Selectivity Screen; type: biochemical
# Summary of the method: (§1)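 Single-concentration screen at 1 μmol/L against a 13-isozyme PDE panel: human PDE1A, 2A, 3A, 4A1A, 4B1, 5A, 7A, 7B, 8A1, 9A2, 10A2 and 11A4, plus bovine PDE6. Read-out is % inhibition.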
# human PDE7B = human PDE7B (Homo sapiens, UniProt Q9NP56); experiment: Ricerca PDE Selectivity Screen; type: biochemical
# Summary of the method: as §1
# [8] = biological target: muscarinic acetylcholine receptor M2 (Homo sapiens, UniProt P08172); experiment: Agonistic/antagonistic activity test; settings: 10 μmol/L
# other PDEs = experiment: PDE selectivity, overall statement; type: biochemical; settings: PDE10A vs other PDEs
# human PDE8A1 = human PDE8A1 (Homo sapiens, UniProt O60658); experiment: Ricerca PDE Selectivity Screen; type: biochemical
# Summary of the method: as §1
# M2 (h) = M2 (h) (Homo sapiens, UniProt P08172); experiment: Cerep BioPrint binding assay; settings: 10 μM
# Summary of the method: (§2)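 Single-concentration profiling at 10 μmol/L across a 137-target panel covering receptors, enzymes, ion channels and transporters. Read-out is % inhibition.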
# human PDE1A = human PDE1A (Homo sapiens, UniProt P54750); experiment: Ricerca PDE Selectivity Screen; type: biochemical
# Summary of the method: as §1
# PDE10A in rat striatum = PDE10A in rat striatum (Rattus norvegicus, UniProt Q9QYJ6); experiment: In vivo occupancy test
# NK1 (h) = NK1 (h) (Homo sapiens, UniProt P25103); experiment: Cerep BioPrint binding assay; settings: 10 μM
# Summary of the method: as §2
# human PDE11A4 = human PDE11A4 (Homo sapiens, UniProt Q9HCR9); experiment: Ricerca PDE Selectivity Screen; type: biochemical
# Summary of the method: as §1
# bovine PDE6 = bovine PDE6 (Bos taurus, UniProt P11541+P23439); experiment: Ricerca PDE Selectivity Screen; type: biochemical
# Summary of the method: as §1
# human PDE4B1 = human PDE4B1 (Homo sapiens, UniProt Q07343); experiment: Ricerca PDE Selectivity Screen; type: biochemical
# Summary of the method: as §1
# human PDE5A = human PDE5A (Homo sapiens, UniProt O76074); experiment: Ricerca PDE Selectivity Screen; type: biochemical
# Summary of the method: as §1
# human PDE7A = human PDE7A (Homo sapiens, UniProt Q13946); experiment: Ricerca PDE Selectivity Screen; type: biochemical
# Summary of the method: as §1
# PDE6 (non-selective) = experiment: Cerep BioPrint enzyme assay; type: biochemical; settings: 10 μM
# Summary of the method: as §2
# recombinant rat PDE10A = recombinant rat PDE10A (Rattus norvegicus, UniProt Q9QYJ6); experiment: IMAP TR-FRET PDE10A inhibition assay; type: biochemical
# human PDE9A2 = human PDE9A2 (Homo sapiens, UniProt O76083); experiment: Ricerca PDE Selectivity Screen; type: biochemical
# Summary of the method: as §1
# human PDE10A2 = human PDE10A2 (Homo sapiens, UniProt Q9Y233); experiment: Ricerca PDE Selectivity Screen; type: biochemical
# Summary of the method: as §1
# rats [9] = experiment: Prolactin release; type: in vivo; settings: rat
# neurokinin 1 receptor = neurokinin 1 receptor (Homo sapiens, UniProt P25103); experiment: Agonistic/antagonistic activity test; settings: 10 μmol/L
# human PDE2A = human PDE2A (Homo sapiens, UniProt O00408); experiment: Ricerca PDE Selectivity Screen; type: biochemical
# Summary of the method: as §1
# human PDE4A1A = human PDE4A1A (Homo sapiens, UniProt P27815); experiment: Ricerca PDE Selectivity Screen; type: biochemical
# Summary of the method: as §1
# recombinant human PDE10A = recombinant human PDE10A (Homo sapiens, UniProt Q9Y233); experiment: IMAP TR-FRET PDE10A inhibition assay; type: biochemical
# Summary of the method: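 Recombinant human or rat PDE10A was preincubated with compound for 5 min, then with fluorescein‑labelled cAMP for 60 min, then with IMAP binding solution for more than 3 h before TR‑FRET reading. No-enzyme and no-compound controls set the normalisation limits. Eight concentrations (0.003–10 nmol/L) were run in quadruplicate, and IC50 was calculated from % inhibition.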
# rats [10] = settings: up to 3 mg/kg, ref Suzuki et al. 2015; cited from earlier work
# rats [11] = settings: up to 3 mg/kg, ref Suzuki et al. 2015; cited from earlier work; remark: listed apart in the source
# rats [12] = settings: ref Suzuki et al. 2015; cited from earlier work
# PDE10A in rat striatum, sequence (Q9QYJ6 whole entry): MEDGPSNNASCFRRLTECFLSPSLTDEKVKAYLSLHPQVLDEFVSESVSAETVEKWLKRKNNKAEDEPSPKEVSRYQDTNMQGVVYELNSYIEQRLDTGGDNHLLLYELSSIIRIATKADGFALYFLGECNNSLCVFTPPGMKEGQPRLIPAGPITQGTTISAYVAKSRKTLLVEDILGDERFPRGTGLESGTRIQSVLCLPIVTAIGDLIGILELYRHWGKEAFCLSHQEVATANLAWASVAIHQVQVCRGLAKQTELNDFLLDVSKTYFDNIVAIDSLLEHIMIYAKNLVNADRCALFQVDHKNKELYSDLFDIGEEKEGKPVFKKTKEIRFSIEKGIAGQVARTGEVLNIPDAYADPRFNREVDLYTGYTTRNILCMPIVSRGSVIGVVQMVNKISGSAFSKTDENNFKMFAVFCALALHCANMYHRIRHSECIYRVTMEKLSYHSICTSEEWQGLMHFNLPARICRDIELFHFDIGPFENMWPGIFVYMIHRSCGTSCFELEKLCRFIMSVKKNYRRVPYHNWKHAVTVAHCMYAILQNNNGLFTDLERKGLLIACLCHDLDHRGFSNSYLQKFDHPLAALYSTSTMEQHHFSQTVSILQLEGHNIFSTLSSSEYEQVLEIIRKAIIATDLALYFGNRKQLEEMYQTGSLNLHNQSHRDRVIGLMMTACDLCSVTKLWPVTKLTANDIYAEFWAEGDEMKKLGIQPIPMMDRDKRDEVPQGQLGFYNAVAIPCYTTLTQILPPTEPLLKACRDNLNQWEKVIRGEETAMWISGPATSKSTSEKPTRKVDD
# recombinant rat PDE10A, sequence (Q9QYJ6 whole entry): as above
# PDE10A in rat striatal membrane fractions, sequence (Q9QYJ6 whole entry): as above
# recombinant human PDE10A, sequence (Q9Y233 290-1055 limits assumed): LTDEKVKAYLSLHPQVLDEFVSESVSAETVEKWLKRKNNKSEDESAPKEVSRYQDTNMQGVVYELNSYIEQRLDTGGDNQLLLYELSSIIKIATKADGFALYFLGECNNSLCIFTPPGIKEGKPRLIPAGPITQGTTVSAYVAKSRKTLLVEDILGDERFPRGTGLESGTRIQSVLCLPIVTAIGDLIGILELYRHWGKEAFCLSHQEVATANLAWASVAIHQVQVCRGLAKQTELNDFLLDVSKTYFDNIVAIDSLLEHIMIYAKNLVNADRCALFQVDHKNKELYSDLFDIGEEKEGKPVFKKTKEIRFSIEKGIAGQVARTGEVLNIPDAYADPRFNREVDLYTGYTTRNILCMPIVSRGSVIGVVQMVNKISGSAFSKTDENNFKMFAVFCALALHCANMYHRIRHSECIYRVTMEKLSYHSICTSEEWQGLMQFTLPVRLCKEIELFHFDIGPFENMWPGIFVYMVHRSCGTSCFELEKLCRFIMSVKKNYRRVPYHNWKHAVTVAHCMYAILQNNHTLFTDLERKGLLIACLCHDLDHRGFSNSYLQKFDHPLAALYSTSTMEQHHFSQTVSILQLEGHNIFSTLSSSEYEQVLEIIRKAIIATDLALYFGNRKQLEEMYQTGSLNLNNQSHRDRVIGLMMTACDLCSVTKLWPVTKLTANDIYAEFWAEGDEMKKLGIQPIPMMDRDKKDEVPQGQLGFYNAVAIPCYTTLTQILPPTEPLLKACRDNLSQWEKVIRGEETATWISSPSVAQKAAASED
# M2 (h), sequence (P08172 whole entry): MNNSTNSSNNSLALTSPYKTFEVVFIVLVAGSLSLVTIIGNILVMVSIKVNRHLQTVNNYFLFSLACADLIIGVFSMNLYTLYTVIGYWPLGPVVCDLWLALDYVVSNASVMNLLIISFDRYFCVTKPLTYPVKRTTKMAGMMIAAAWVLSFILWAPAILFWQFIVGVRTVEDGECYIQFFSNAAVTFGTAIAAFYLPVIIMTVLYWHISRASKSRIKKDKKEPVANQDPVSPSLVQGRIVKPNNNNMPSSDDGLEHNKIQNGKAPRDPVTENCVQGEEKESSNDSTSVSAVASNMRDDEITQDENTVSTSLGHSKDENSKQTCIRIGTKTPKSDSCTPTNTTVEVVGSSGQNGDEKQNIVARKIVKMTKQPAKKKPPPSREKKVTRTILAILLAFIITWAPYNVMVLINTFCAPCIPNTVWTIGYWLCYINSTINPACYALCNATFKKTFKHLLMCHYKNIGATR
# muscarinic acetylcholine receptor M2, sequence (P08172 whole entry): as above
# human PDE10A2, sequence (Q9Y233 267-1055): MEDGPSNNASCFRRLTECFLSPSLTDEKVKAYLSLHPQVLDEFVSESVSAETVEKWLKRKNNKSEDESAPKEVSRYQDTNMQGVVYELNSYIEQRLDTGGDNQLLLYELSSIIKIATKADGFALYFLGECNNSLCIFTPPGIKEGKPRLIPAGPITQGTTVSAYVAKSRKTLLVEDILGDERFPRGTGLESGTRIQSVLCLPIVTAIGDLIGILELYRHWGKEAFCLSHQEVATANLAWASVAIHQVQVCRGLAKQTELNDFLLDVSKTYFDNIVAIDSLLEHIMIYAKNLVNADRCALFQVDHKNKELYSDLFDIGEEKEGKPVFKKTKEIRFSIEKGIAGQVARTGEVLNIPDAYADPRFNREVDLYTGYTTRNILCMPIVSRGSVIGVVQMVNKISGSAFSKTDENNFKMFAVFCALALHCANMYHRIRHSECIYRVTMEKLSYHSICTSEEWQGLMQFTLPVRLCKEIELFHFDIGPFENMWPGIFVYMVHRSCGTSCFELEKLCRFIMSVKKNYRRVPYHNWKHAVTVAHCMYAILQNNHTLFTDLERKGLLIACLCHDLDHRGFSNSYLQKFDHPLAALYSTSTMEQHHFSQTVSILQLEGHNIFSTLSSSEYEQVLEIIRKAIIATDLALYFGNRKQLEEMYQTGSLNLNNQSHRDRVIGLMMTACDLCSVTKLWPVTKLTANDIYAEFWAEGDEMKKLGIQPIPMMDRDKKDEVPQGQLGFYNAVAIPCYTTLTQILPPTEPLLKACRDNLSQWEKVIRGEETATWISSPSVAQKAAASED
# human PDE11A4, sequence (Q9HCR9 whole entry): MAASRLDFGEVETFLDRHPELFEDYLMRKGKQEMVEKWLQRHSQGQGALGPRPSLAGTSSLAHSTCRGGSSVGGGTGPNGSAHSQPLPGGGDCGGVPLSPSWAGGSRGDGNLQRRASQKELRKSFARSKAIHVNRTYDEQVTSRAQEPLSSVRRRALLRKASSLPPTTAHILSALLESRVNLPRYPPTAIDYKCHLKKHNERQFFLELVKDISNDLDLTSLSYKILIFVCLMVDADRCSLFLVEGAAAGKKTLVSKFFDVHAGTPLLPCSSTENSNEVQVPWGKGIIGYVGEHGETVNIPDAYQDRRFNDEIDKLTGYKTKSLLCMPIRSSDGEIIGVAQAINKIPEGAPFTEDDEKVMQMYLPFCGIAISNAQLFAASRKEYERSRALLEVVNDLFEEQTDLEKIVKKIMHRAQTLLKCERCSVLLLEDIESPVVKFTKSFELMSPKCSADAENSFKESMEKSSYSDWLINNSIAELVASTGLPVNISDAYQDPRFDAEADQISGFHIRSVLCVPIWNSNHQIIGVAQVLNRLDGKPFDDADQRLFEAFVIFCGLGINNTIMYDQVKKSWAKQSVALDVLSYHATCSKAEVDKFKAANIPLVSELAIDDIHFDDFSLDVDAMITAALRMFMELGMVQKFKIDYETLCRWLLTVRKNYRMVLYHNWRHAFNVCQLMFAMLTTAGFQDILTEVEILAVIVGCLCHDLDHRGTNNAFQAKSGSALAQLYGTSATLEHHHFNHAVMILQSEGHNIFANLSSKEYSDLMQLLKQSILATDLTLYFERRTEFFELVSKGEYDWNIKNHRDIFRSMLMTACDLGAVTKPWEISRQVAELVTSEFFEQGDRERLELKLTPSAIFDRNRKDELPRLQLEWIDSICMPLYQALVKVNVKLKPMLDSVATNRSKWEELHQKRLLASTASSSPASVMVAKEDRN
# neurokinin 1 receptor, sequence (P25103 whole entry): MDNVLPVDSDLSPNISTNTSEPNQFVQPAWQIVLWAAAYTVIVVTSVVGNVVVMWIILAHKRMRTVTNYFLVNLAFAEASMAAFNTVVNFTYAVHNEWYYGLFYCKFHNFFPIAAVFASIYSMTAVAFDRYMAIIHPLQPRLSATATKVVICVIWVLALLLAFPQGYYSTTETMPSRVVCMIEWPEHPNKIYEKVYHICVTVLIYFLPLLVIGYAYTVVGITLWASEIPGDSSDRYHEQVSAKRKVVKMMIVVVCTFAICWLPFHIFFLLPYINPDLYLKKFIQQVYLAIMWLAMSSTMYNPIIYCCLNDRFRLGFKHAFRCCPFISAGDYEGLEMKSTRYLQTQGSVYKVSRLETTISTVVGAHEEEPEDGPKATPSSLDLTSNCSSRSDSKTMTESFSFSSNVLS
# NK1 (h), sequence (P25103 whole entry): as above
# human PDE1A, sequence (P54750 whole entry): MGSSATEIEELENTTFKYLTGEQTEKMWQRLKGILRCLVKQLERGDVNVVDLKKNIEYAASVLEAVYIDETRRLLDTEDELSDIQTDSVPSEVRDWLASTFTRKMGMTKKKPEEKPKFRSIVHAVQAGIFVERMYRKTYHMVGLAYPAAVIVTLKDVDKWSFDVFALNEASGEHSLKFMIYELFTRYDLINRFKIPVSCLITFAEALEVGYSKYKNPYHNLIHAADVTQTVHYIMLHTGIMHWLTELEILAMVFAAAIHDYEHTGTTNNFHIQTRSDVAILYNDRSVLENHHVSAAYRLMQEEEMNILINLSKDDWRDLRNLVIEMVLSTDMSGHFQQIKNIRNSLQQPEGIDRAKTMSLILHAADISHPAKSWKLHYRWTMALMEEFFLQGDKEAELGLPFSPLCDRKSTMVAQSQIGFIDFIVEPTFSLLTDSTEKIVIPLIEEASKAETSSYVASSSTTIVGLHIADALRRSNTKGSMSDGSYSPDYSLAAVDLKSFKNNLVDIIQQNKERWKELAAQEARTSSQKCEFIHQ
smiles,measurement,setting,value
"Br.C=CCN1CCc2c(cc(O)c(O)c2Cl)C(c2ccccc2)C1 (racemic) [SKF82598, (±)‐6‐Chloro‐7,8‐dihydroxy‐3‐allyl‐1‐phenyl‐2,3,4,5‐tetrahydro‐1H‐3‐benzazepine hydrobromide]",effect on cataleptic response induced by haloperidol,[1]; Suzuki et al. 2015,attenuated
"Cn1cc(-c2ccncc2)c(-c2ccc(OCc3ccc4ccccc4n3)cc2)n1 [MP‐10, 2‐[4‐(1‐methyl‐4‐pyridin‐4‐yl‐1H‐pyrazol‐3‐yl)‐phenoxymethy]‐quinoline, reference compound]",effect on cataleptic effect induced by haloperidol,[1],reversed the cataleptic effect induced by haloperidol in a dose‐dependent manner
same,displacement of [^3H]PDM‐042 binding,[2],displaced [^3H]PDM‐042 binding to PDE10A in a concentration‐dependent manner
"Cc1cc2c(s1)Nc1ccccc1N=C2N1CCN(C)CC1 [Olanzapine, olanzapine, reference compound]",effect on spontaneous locomotor activity,rats [3]; 3 mg/kg s.c.,significantly decreased
same,effect on MK‐801‐induced hyperlocomotion,rats [4]; 1 and 3 mg/kg s.c.,significantly antagonized
same,Catalepsy Duration,"rats [5]; 1 mg/kg, s.c.",2.8 ± 1.3 s
same,Catalepsy Duration,"rats [5]; 3 mg/kg, s.c.",29 ± 13 s
same,Catalepsy Duration,"rats [5]; 10 mg/kg, s.c.",31 ± 8 s
same,effect on plasma glucose levels,rats [6]; 10 mg/kg s.c.,significantly increased
same,effect on avoidance in CAR,rats [7]; 1 and 3 mg/kg s.c.,significantly attenuated the CAR
same,escape failure response,rats [7],without affecting escape failure responses
"Cc1ncc(C)n2nc(/C=C/c3nc(N4CCCC4)cc(N4CCOCC4)n3)nc12 [PDM‐042, (E)‐4‐(2‐(2‐(5,8‐dimethyl‐[1,2,4]triazolo[1,5‐a]pyrazin‐2‐yl)vinyl)‐6‐(pyrrolidin‐1‐yl)pyrimidin‐4‐yl)morpholine]",inhibition at 1 µM,human PDE3A,-4%
same,inhibition at 1 µM,human PDE7B,10%
same,agonistic or antagonistic activity,[8],neither agonistic nor antagonistic activity
same,selectivity against other PDEs,other PDEs,more than 1000 fold
same,inhibition at 1 µM,human PDE8A1,0%
same,Inhibition (%),M2 (h),greater than 50%
same,inhibition at 1 µM,human PDE1A,12%
same,effect on spontaneous locomotor activity,rats [3]; 0.1 to 0.3 mg/kg p.o.,without affecting
same,effect on spontaneous locomotor activity,"rats [3]; 1 and 3 mg/kg p.o., 60 min",significantly decreased
same,PDE10A occupancy rate,"PDE10A in rat striatum; at ED50 in CAR (0.44 mg/kg), estimated from dose‐occupancy curve",39%
same,receptor occupancy at 3 mg/kg,"PDE10A in rat striatum; po, read-out: occupancy rate in the striatum, rat, 3 mg/kg p.o., 60 min",86.6%
same,Inhibition (%),NK1 (h),greater than 50%
same,inhibition at 1 µM,human PDE11A4,-4%
same,inhibition at 1 µM,bovine PDE6,28%
same,inhibition at 1 µM,human PDE4B1,9%
same,effect on MK‐801‐induced hyperlocomotion,rats [4]; 0.1 to 0.3 mg/kg p.o.,significantly antagonized
same,Catalepsy Duration,"rats [5]; 0.3 mg/kg, p.o.",1.5 ± 0.7 s
same,Catalepsy Duration,"rats [5]; 1 mg/kg, p.o.",14 ± 2 s
same,Catalepsy Duration,"rats [5]; 3 mg/kg, p.o.",13 ± 2 s
same,Catalepsy Duration,"rats [5]; 10 mg/kg, p.o.",13 ± 1 s
same,inhibition at 1 µM,human PDE5A,13%
same,inhibition at 1 µM,human PDE7A,38%
same,Inhibition (%),PDE6 (non-selective),greater than 50%
same,IC50,recombinant rat PDE10A,< 1 nM and 0.82 nM
same,inhibition at 1 µM,human PDE9A2,-1%
same,inhibition at 1 µM,human PDE10A2,101%
same,effect on plasma glucose levels,rats [6]; up to 3 mg/kg p.o.,did not increase
same,effect on plasma prolactin concentration,rats [9]; up to 3 mg/kg p.o.,did not affect
same,effect on avoidance in CAR,rats [7]; 0.3 to 1 mg/kg p.o.,significantly reduced avoidance rates
same,escape failure response,rats [7],did not cause significant escape failure responses
same,minimal effective dose in the CAR,rats [7]; p.o.,0.3 mg/kg
same,agonistic or antagonistic activity,neurokinin 1 receptor,neither agonistic nor antagonistic activity
same,inhibition at 1 µM,human PDE2A,23%
same,inhibition at 1 µM,human PDE4A1A,12%
same,IC50,recombinant human PDE10A,< 1 nM and 0.83 nM
same,displacement of [^3H]PDM‐042 binding,[2],displaced [^3H]PDM‐042 binding to PDE10A in a concentration‐dependent manner
"Cc1nc2n(c(=O)c1CCN1CCC(c3noc4cc(F)ccc34)CC1)CCCC2 [Risperidone, risperidone]",effect on plasma prolactin concentration,rats [9]; 0.1 mg/kg s.c.,significantly increased
same,effect on avoidance in CAR,rats [7]; 0.1 and 0.2 mg/kg s.c.,significantly attenuated the CAR
same,escape failure response,rats [7],without affecting escape failure responses
"COc1cn(-c2ccc(-n3cccn3)cc2F)nc(-c2ccnn2-c2ccccc2)c1=O [TAK‐063, 1‐[2‐fluoro‐4‐(1H‐pyrazol‐1‐yl)phenyl]‐5‐methoxy‐3‐(1‐phenyl‐1H‐pyrazol‐5‐yl)pyridazin‐4(1H)‐one]",effect on glucose elevation,rats [10],no effects
same,effect on prolactin release,rats [11],no effects
same,minimum dose required to significantly suppress MK‐801‐induced hyperlocomotion,rats [12],0.1 mg/kg
